In ChEMBL document CHEMBL4351014, “Bis(het)aryl-1,2,3-triazole quinuclidines as α7 nicotinic acetylcholine receptor ligands: Synthesis, structure affinity relationships, agonism activity, [18F]-radiolabeling and PET study in rats” (Eur J Med Chem, 2019):

Experiments:
[1] = Ratio of drug uptake in rat brain frontal cortex to cerebellum at 7.3 +/- 0.44 MBq, iv and measured after 1 hr by gamma counting analysis; format: ADME, organism-based; details: in vivo
[2] = Drug uptake in rat brain frontal cortex at 7.3 +/- 0.44 MBq, iv and measured after 1 hr by gamma counting analysis; format: ADME, organism-based; details: in vivo
Summary of the method: (§1)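 Male Wistar rats (250-300 g, n=6 per group) under isoflurane received 0.3 mL tracer i.v. via the penis vein; MLA groups got methyllycaconitine 1 mg/kg i.v. 15 min before. Decapitated at 1 h. Frontal cortex, hippocampus, hypothalamus, striatum and cerebellum weighed and gamma counted (48% efficiency). %ID/g calculated against standard dilutions of the injectate, mean ± SEM.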

[3] = Drug uptake in rat brain hippocampus at 7.3 +/- 0.44 MBq, iv and measured after 1 hr by gamma counting analysis; format: ADME, organism-based; details: in vivo; summary of the method: as §1
[4] = Drug uptake in rat brain cerebellum at 7.3 +/- 0.44 MBq, iv and measured after 1 hr by gamma counting analysis; format: ADME, organism-based; details: in vivo; summary of the method: as §1
[5] = Ratio of drug uptake in rat brain striatum to cerebellum at 7.3 +/- 0.44 MBq, iv and measured after 1 hr by gamma counting analysis; format: ADME, organism-based; details: in vivo
[6] = Drug uptake in rat brain hypothalamus at 7.3 +/- 0.44 MBq, iv and measured after 1 hr by gamma counting analysis; format: ADME, organism-based; details: in vivo; summary of the method: as §1
[7] = Drug uptake in rat brain cerebellum at 7.3 +/- 0.44 MBq, iv pretreated with alpha7 nAChR antagonist methyllycaconitine for 15 mins followed by compound addition and measured after 1 hr by gamma counting analysis; format: organism-based; details: in vivo; summary of the method: as §1
[8] = Drug uptake in rat brain hippocampus at 7.3 +/- 0.44 MBq, iv pretreated with alpha7 nAChR antagonist methyllycaconitine for 15 mins followed by compound addition and measured after 1 hr by gamma counting analysis; format: organism-based; details: in vivo; summary of the method: as §1
[9] = Drug uptake in rat brain frontal cortex at 7.3 +/- 0.44 MBq, iv pretreated with alpha7 nAChR antagonist methyllycaconitine for 15 mins followed by compound addition and measured after 1 hr by gamma counting analysis; format: organism-based; details: in vivo; summary of the method: as §1
[10] = Drug uptake in rat brain at 37MBq, iv administrated and measured during 71 mins of acquisition by PET-CT analysis; format: ADME, organism-based; details: in vivo
Summary of the method: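 Rats given a 37 MBq i.v. bolus and scanned on a microPET-CT for 71 min. Images reconstructed by 2-D OSEM; summed frames from 49-71 min shown.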

[11] = Stability of the compound in rat plasma measured up to 4 hrs by HPLC analysis; format: ADME, organism-based; details: read-out: Stability
Summary of the method: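 100 μL radiotracer mixed with 1 mL rat plasma at 37 °C. Acetonitrile added, organic layer filtered and analysed by radio-HPLC on a C18 column at 30 min, 1, 2 and 4 h. Repeated twice with different radiotracer preparations.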

[12] = Drug uptake in rat brain hypothalamus at 7.3 +/- 0.44 MBq, iv pretreated with alpha7 nAChR antagonist methyllycaconitine for 15 mins followed by compound addition and measured after 1 hr by gamma counting analysis; format: organism-based; details: in vivo; summary of the method: as §1
[13] = Drug uptake in rat brain striatum at 7.3 +/- 0.44 MBq, iv pretreated with alpha7 nAChR antagonist methyllycaconitine for 15 mins followed by compound addition and measured after 1 hr by gamma counting analysis; format: organism-based; details: in vivo; summary of the method: as §1
[14] = Drug uptake in rat brain striatum at 7.3 +/- 0.44 MBq, iv and measured after 1 hr by gamma counting analysis; format: ADME, organism-based; details: in vivo; summary of the method: as §1
[15] = Ratio of drug uptake in rat brain hippocampus to cerebellum at 7.3 +/- 0.44 MBq, iv and measured after 1 hr by gamma counting analysis; format: ADME, organism-based; details: in vivo
[16] = Drug uptake in rat brain cerebellum at 6.5 +/- 0.46 MBq, iv and measured after 1 hr by gamma counting analysis; format: ADME, organism-based; details: in vivo; summary of the method: as §1
[17] = Drug uptake in rat brain striatum […], iv and measured after 1 hr by gamma counting analysis; format: ADME, organism-based; details: in vivo; summary of the method: as §1
[18] = Drug uptake in rat brain frontal cortex at 6.5 +/- 0.46 MBq, iv and measured after 1 hr by gamma counting analysis; format: ADME, organism-based; details: in vivo; summary of the method: as §1
[19] = Drug uptake in rat brain cerebellum at 6.5 +/- 0.46 MBq, iv pretreated with alpha7 nAChR antagonist methyllycaconitine for 15 mins followed by compound addition and measured after 1 hr by gamma counting analysis; format: organism-based; details: in vivo; summary of the method: as §1
[20] = Stability of the compound in 0.9% sodium chloride/ethanol solution by HPLC analysis; format: physicochemical
[21] = Stability of the compound in 100% ethanol measured up to 4 hrs by HPLC analysis; format: physicochemical
[22] = Drug uptake in rat brain frontal cortex at 6.5 +/- 0.46 MBq, iv pretreated with alpha7 nAChR antagonist methyllycaconitine for 15 mins followed by compound addition and measured after 1 hr by gamma counting analysis; format: organism-based; details: in vivo; summary of the method: as §1
[23] = Drug uptake in rat brain hippocampus at 6.5 +/- 0.46 MBq, iv and measured after 1 hr by gamma counting analysis; format: ADME, organism-based; details: in vivo; summary of the method: as §1
[24] = Drug uptake in rat brain striatum at 6.5 +/- 0.46 MBq, iv pretreated with alpha7 nAChR antagonist methyllycaconitine for 15 mins followed by compound addition and measured after 1 hr by gamma counting analysis; format: organism-based; details: in vivo; summary of the method: as §1
[25] = Drug uptake in rat brain hypothalamus at 6.5 +/- 0.46 MBq, iv and measured after 1 hr by gamma counting analysis; format: ADME, organism-based; details: in vivo; summary of the method: as §1
[26] = Drug uptake in rat brain hypothalamus at 6.5 +/- 0.46 MBq, iv pretreated with alpha7 nAChR antagonist methyllycaconitine for 15 mins followed by compound addition and measured after 1 hr by gamma counting analysis; format: organism-based; details: in vivo; summary of the method: as §1
[27] = Drug uptake in rat brain hippocampus at 6.5 +/- 0.46 MBq, iv pretreated with alpha7 nAChR antagonist methyllycaconitine for 15 mins followed by compound addition and measured after 1 hr by gamma counting analysis; format: organism-based; details: in vivo; summary of the method: as §1
[28] = Ratio of drug uptake in rat brain frontal cortex to cerebellum at 6.5 +/- 0.46 MBq, iv and measured after 1 hr by gamma counting analysis; format: ADME, organism-based; details: in vivo

SMILES: [18F]c1ccc(-c2ccc(-c3cn([C@H]4CN5CCC4CC5)nn3)s2)cn1
- Ratio [1]: 1.47
- Drug uptake [2]: 0.85 % ID/g
- Drug uptake [3]: 0.78 % ID/g
- Drug uptake [4]: 0.58 % ID/g
- Ratio [5]: 1.31
- Drug uptake [6]: 0.59 % ID/g
- Drug uptake [7]: Active
- Drug uptake [8]: Active
- Drug uptake [9]: Active
- Drug uptake [10]: Active
- remaining at 4 h [11]: > 95%
- Drug uptake [12]: Active
- Drug uptake [13]: Active
- Drug uptake [14]: 0.76 % ID/g
- Ratio [15]: 1.34

SMILES: [18F]Cc1ccc(-c2ccc(-c3cn([C@H]4CN5CCC4CC5)nn3)s2)cc1
- Drug uptake [16]: 0.44 % ID/g
- Drug uptake [17]: 0.44 % ID/g
- Drug uptake [18]: 0.56 % ID/g
- Drug uptake [19]: Active
- Stability [20]: Unstable
- Stability [21]: Stable
- Drug uptake [22]: Active
- Drug uptake [23]: 0.43 % ID/g
- Drug uptake [24]: Active
- Drug uptake [25]: 0.42 % ID/g
- Drug uptake [10]: Active
- remaining at 4 h [11]: > 95%
- Drug uptake [26]: Active
- Drug uptake [27]: Active
- Ratio [28]: 1.29
